Screening data from PubChem BioAssay.
Sampled rows, rich in hits. Any-hit rate of the full collection: about 5.2%.
ZTA counter – counter-screen for EBNA-1 inhibitors: inhibitors of Epstein-Barr virus ZTA; actives 0.15% (n = 320,000); ZTA-DNA binding, fluorescence polarization; AID 2234; P03206; inhibition, % at 11 µM; in the data active = inhibition above about 33%
Target sequence (P03206 whole entry, looked up): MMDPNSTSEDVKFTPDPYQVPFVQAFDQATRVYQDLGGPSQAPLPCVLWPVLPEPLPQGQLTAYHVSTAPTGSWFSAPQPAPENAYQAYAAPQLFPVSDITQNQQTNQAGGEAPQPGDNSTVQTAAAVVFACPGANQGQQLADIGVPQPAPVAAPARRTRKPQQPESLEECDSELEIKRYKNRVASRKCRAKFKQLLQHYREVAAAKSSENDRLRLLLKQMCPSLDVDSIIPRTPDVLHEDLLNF
core dimer inh – HCV core protein dimerization inhibition; TR-FRET GST/Flag-core106 dimerization, 1536-well; inhibition, % at 5 µM; actives 0.33% (n = 300,000); AID 1899;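 active = inhibition above the mean of all tested compounds plus 3 SD, set per screening campaign, cut at about 45% in these data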
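Assay system: tagged HCV core106 pair (GST and Flag); medium: KF-containing HEPES buffer, pH 7.45, DTT, CHAPS, BSA; also added: Eu donor and XL665 acceptor anti-tag antibodies; dosing: 5 µM single dose; timing: compound-protein-antibody incubation 4 h at 22.5 °C; signal: TR-FRET 671 and 617 nm emission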
PfM18AAP inh-1 – blocks P. falciparum M18 aspartyl aminopeptidase. actives 1.2% (n = 290,000). inhibition, % at 7.35 µM. recombinant PfM18AAP, H-Glu-NHMec fluorogenic cleavage. AID 1822;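 active = inhibition above the campaign mean inhibition over all tested compounds plus 3 SD, cut at about 28% in these data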;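 note: 0% = plate median of test compound wells and 100% = 2 mM ZnCl2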
NS3 helicase inh – inhibitors of Hepatitis C virus NS3 helicase. NS3 helicase DNA unwinding, Cy5 molecular beacon fluorescence. inhibition, % at 10.9 µM. actives 0.56% (n = 290,000). AID 1800;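 active = inhibition above the mean of all tested compounds plus 3 SD, set per campaign, cut at about 35% in these data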;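 note: 0% = DMSO wells and 100% = thioflavine S control wells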
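System: NS3 helicase fragment of HCV / Schedule: 1 h at 25 °C / Control set: DMSO alone as 0% and 110 µM thioflavine S as 100% / Reagent: Cy5/quencher beacon DNA duplex and ATP to start / Technique: Cy5 fluorescence / Replication: singlicate / Evaluation: % inhibition of end-to-start signal ratio versus controls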
ALR H2O2 inh – inhibitors of human sulfhydryl oxidase ALR | actives 3.8% (n = 290,000) | P55789 | inhibition, % (concentration not given with the values) | purified ALR, DTT oxidation, H2O2 HRP-luminol luminescence | AID 485317;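 active = mean replicate inhibition above about 79%, with every replicate also reaching it, limit read from the data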
Target sequence (P55789 whole entry, looked up): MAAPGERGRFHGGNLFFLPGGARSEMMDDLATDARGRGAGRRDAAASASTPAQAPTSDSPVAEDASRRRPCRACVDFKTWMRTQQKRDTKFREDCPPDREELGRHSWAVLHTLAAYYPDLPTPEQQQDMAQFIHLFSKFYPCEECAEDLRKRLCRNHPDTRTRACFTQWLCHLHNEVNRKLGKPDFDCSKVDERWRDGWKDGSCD
EBNA-1 inhibitor – blocks EBNA-1 binding to DNA; EBNA-1 DNA binding, fluorescence polarization; inhibition, % at 14.8 µM; actives 0.34% (n = 300,000); in the data active = inhibition above about 28%
PfM18AAP inh-2 – confirmation of Plasmodium falciparum M18 aspartyl aminopeptidase inhibitors; AID 2170; actives 28% (n = 2,400); shares compounds with PfM18AAP inh-1; recombinant PfM18AAP, H-Glu-NHMec fluorogenic cleavage; inhibition, % at 7.35 µM;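 active = mean inhibition over replicate wells above the hit cutoff set for the earlier primary screen, cut at about 29% in these data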;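 note: 0% = median of test compound wells and 100% = 2 mM ZnCl2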
CTSL1 confirm – counter-screen for PFM18AAP inhibitors: confirmation of human cathepsin L inhibitors | purified cathepsin L1, Z-Leu-Arg-MCA fluorescence | inhibition, % at 5.96 µM | shares compounds with PfM18AAP inh-1 | 2,400 tested, under 10 active;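 active = average inhibition across replicates above the hit cutoff set in the earlier primary screen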;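 note: 0% = median of test compound wells and 100% = Z-Phe-Ala-diazomethylketone 1 µM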
* marks the source's active call; other numbers are inactive results; / = no result shown.

SMILES	ZTA counter	core dimer inh	PfM18AAP inh-1	NS3 helicase inh	ALR H2O2 inh	EBNA-1 inhibitor	PfM18AAP inh-2	CTSL1 confirm
NC(=S)Nc1cccc2cccnc12	3.3	-5.0	32.2*	1.2	-18.1	-3.0	0.7	2.1
CN(C)CC(=O)Nc1nc(-c2ccccc2)cs1	-11.9	-4.1	4.0	-7.6	4.5	-14.3	/	/
CCOC(=O)Nc1sc(NS(=O)(=O)c2ccc(C)cc2)nc1C	5.7	-7.8	5.8	-7.2	30.5	10.7	/	/
O=C1N(c2cccc3ccccc23)C(c2ccccc2)N2CCCN12 (centres undefined)	0.7	-9.8	-0.7	-5.3	-20.3	-2.1	/	/
Cc1ccc2nc3c(cc(C(=O)NCc4ccco4)c(=N)n3C3CCCC3)c(=O)n2c1	1.8	8.0	37.9*	3.9	-2.8	5.0	-29.6	3.0
Nc1ncc2c(n1)-c1ccccc1CC2	-11.5	-4.8	1.6	6.3	-19.4	1.5	/	/
CCOC(=O)N1CCN(Cc2nc(N)nc(Nc3ccc(Cl)cc3)n2)CC1	12.9	3.9	1.8	7.1	15.0	11.8	/	/
COc1ccc(/C=N/Nc2ncnc3c2[nH]c2ccccc23)c(OC)c1OC	-2.3	3.8	35.9*	15.2	-20.7	-6.8	-27.6	5.4
O=C(/C=C/c1ccccc1)C1=C(O)C(=O)N(CCO)C1c1cccc([N+](=O)[O-])c1 (centres undefined)	-18.2	0.6	-3.3	17.7	4.6	-9.3	/	/
CNC(=S)NNC(=O)c1cccs1	0.2	2.1	37.8*	4.3	47.2	-1.6	14.0	0.5
O=C(Cc1cccc(C(F)(F)F)c1)N1CCCC1	-12.2	-13.7	0.8	3.0	-7.7	-0.9	/	/
CC1=C(C#N)C(/C=N/OCc2ccc(F)cc2Cl)CC(=O)N1 (centres undefined)	-18.9	-1.0	-2.0	7.6	0.2	-1.0	/	/
COc1ccc(C(=O)N/N=C/c2ccc(N3CCOCC3)o2)cc1OC	-1.4	-28.5	9.5	-4.1	/	-6.4	/	/
CC(C)(C)c1nnc(N/N=C/c2ccccc2)n(N)c1=O	0.4	-0.7	47.0*	4.4	13.5	6.9	-49.5	3.1
Cc1nnc(N/N=C/c2ccc(-c3ccc(Br)cc3)o2)n1N	-6.0	-9.2	50.8*	-5.5	24.6	-1.4	3.2	2.5
CC(Sc1nnc(Cc2ccccc2)n1C)C(=O)NC1CC1 (centres undefined)	-10.3	/	/	/	/	/	/	/
O=S(=O)(Nn1cnnc1)c1ccccc1	-0.1	-3.3	36.9*	-5.4	-1.2	-9.8	61.2*	1.5
Cc1ccc(N2C(=O)NC(C(F)(F)F)(C(F)(F)F)C3=C2CC(C)(C)CC3=O)cc1	-17.3	-5.0	-4.9	-2.9	0.8	0.5	/	/
Cc1cc(C)nc(NNC(=O)c2ccccc2O)n1	14.2	0.3	43.4*	-12.6	94.6*	-2.7	24.5	-7.8
COc1ccccc1NC(=O)Nn1cnnc1	6.0	-4.6	65.0*	0.4	-6.2	0.7	51.3*	0.1
O=C(OCC1OC(n2cc(Br)c(=O)[nH]c2=O)C(Br)C1O)c1ccccc1 (centres undefined)	8.1	10.1	4.6	5.8	/	2.8	/	/
O=S(=O)(Nn1cnnc1)c1ccccc1Cl	-0.4	-3.4	36.5*	0.8	1.7	-7.0	42.7*	-0.4
Cc1ccc2[nH]c(O)c(N=Nc3nc4ccccc4s3)c2c1	-6.8	-21.0	1.2	-0.8	/	-3.5	/	/
Cc1cccn2c(=O)c3cc(C#N)c(=NC(=O)c4ccco4)n(Cc4ccco4)c3nc12	22.9	26.7	-16.1	4.9	61.4	12.3	/	/
CNC(=S)NNc1nc(N2CCOCC2)nc(N2CCOCC2)n1	-1.3	0.8	41.0*	-8.0	84.9*	-4.8	25.3	-2.6
CN1CCN(C(=S)C(=O)Nc2ccc(Br)cc2)CC1	-3.7	0.2	55.1*	7.7	20.1	-0.3	13.7	-8.4
CC(C)[C@H](NS(=O)(=O)c1ccc(Cl)cc1)C(=O)OCC(=O)c1c(N)n(C)c(=O)n(C)c1=O	-3.8	/	/	/	/	/	/	/
Cc1cc(OCC(=O)OCC(=O)N2CC(C)CC(C)C2)ccc1Cl (centres undefined)	3.9	/	/	/	-2.1	/	/	/
